# Source: ChEMBL document CHEMBL1641566, “N-(Pyridin-3-yl)benzamides as selective inhibitors of human aldosterone synthase (CYP11B2)” (Bioorg Med Chem Lett, 2011)
# Legend:
# [1] = target: T1, Cytochrome P450 11B2, mitochondrial (Homo sapiens, UniProt P19099); assay: Inhibition of human aldosterone synthase expressed in chinese hamster V79 cells at 500 nM using 11-deoxycorticosterone as substrate; conditions: read-out: INH
# T1 sequence (P19099 whole entry): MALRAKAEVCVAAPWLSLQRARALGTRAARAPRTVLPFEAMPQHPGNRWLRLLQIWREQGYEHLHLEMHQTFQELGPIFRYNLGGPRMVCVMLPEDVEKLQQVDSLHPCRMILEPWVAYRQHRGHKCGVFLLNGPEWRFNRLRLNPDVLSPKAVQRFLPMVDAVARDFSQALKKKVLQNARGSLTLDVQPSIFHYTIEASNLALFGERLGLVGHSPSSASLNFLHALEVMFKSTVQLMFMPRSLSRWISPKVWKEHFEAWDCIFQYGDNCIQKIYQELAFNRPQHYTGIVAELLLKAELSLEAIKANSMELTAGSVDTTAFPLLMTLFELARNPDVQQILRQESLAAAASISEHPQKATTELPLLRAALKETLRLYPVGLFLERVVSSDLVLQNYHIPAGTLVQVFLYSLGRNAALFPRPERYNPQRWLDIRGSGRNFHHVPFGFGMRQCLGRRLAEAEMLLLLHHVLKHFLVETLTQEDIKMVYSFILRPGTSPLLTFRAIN
# [2] = target: T2, CYP11B1 (steroid-11beta-hydroxylase) (Homo sapiens, UniProt P15538); assay: Inhibition of human steroid-11beta-hydroxylase expressed in chinese hamster V79 cells at 500 nM using 11-deoxycorticosterone as substrate
# T2 sequence (P15538 whole entry): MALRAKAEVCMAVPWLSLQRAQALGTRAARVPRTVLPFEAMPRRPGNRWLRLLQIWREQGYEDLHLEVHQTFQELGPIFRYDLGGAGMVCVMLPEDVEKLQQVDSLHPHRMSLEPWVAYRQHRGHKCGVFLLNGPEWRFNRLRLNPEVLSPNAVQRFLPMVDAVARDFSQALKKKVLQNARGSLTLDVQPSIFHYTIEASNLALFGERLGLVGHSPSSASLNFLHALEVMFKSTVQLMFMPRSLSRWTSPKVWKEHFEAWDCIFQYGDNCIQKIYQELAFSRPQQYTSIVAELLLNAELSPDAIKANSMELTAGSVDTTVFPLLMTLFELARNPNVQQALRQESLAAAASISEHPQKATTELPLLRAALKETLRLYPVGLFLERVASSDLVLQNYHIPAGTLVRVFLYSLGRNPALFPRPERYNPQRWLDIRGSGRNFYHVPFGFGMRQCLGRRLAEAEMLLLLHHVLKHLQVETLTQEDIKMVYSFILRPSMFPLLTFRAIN
# [3] = target: T1, Cytochrome P450 11B2, mitochondrial; assay: Inhibition of human aldosterone synthase expressed in chinese hamster V79 cells using 11-deoxycorticosterone as substrate; assay type: cell-based
# [4] = organism: Homo sapiens; assay: Selectivity ratio of IC50 for human steroid-11beta-hydroxylase to IC50 for human aldosterone synthase
# [5] = target: T3, CYP17 (steroid 17-alpha-hydroxylase/17,20 lyase) (Homo sapiens, UniProt P05093); assay: Inhibition of human CYP17 expressed in Escherichia coli at 2000 nM using progesterone as substrate; conditions: probe progesterone
# T3 sequence (P05093 whole entry): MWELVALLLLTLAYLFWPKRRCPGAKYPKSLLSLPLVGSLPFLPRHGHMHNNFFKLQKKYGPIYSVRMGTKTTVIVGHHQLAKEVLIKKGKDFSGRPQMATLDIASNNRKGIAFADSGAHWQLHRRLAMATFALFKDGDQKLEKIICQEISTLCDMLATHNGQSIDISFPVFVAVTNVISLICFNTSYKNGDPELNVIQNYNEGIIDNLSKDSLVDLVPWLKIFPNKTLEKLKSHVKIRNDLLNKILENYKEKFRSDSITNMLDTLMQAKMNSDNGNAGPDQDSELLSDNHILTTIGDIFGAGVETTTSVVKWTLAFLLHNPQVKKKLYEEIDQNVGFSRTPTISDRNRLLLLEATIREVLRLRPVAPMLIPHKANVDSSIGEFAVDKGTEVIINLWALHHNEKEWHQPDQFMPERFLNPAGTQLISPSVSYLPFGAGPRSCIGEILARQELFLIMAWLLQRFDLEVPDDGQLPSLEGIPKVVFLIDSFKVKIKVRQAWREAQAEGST
# How it was run: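 50,000 g sediment of homogenate from E. coli recombinantly expressing human CYP17; substrate progesterone at 25 µM; inhibitor tested at 2.0 µM.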
# [6] = target: T4, CYP19 (aromatase) (Homo sapiens, UniProt P11511); assay: Inhibition of human placental CYP19 at 500 nM using androstenedione as substrate; conditions: human placental CYP19, probe androstenedione
# T4 sequence (P11511 whole entry): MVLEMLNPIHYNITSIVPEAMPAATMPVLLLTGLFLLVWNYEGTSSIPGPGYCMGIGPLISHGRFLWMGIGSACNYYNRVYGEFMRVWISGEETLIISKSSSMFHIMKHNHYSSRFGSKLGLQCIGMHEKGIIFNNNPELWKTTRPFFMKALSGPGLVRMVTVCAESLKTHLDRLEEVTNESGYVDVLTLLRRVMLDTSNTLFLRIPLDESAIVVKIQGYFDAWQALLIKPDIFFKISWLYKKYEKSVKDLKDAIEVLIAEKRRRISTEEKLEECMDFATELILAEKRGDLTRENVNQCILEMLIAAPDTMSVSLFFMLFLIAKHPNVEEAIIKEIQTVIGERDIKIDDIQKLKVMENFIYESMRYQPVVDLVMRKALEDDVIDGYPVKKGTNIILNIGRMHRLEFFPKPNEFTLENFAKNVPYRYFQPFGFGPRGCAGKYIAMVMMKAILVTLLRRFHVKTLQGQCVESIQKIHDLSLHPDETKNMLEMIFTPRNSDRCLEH
# How it was run: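 Human placental CYP19 as enzyme source; substrate androstenedione at 500 nM.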
# [7] = target: T5, Cytochrome P450 11B1, mitochondrial (Homo sapiens, UniProt P15538); assay: Inhibition of human steroid-11beta-hydroxylase expressed in chinese hamster V79 cells using 11-deoxycorticosterone as substrate; assay type: cell-based
# T5 sequence (P15538 whole entry): T2 sequence (P15538 whole entry)
SMILES,inhibition at 0.5 µM [1],inhibition at 0.5 µM ([2]; probe 11-deoxycorticosterone),IC50 [3],Ratio IC50 [4],inhibition at 2 µM [5],inhibition at 0.5 µM [6],IC50 [7],inhibition at 0.5 µM ([2]; v79)
O=C(Nc1cccnc1)c1cncc(Br)c1,29%,0.4%,–,–,–,–,–,–
O=C(Nc1cccnc1)c1ccc(-c2ccccc2)cc1,6%,0%,–,–,–,–,–,–
O=C(Nc1cccnc1)c1ccncc1,39%,4%,–,–,–,–,–,–
O=C(Nc1cccnc1)c1cccnc1,8%,3%,–,–,–,–,–,–
O=C(Nc1cccnc1)c1cc(F)c(F)cc1F,70%,2%,0.166 µM,97,0.6%,0%,16.1 µM,–
O=C(Nc1cccnc1)c1cccc(Cl)c1,26%,0%,–,–,–,–,–,–
CC(C)(C(=O)c1cccnc1)c1cccnc1 [METYRAPONE],79%,94%,–,–,0%,0%,–,–
O=C(Nc1cccnc1)c1ccc(F)c(F)c1,83%,6%,0.0535 µM,111,1%,0.5%,5.92 µM,–
O=C1CCc2cc(-c3cncc4ccccc34)ccc2N1,–,91%,–,–,–,–,–,–
O=C(Nc1cccnc1)c1cccc(Cl)c1Cl,51%,4%,–,–,–,–,–,–
O=C(Nc1cccnc1)c1ccccc1F,34%,1%,–,–,–,–,–,–

# Results, then the molecule that gave them:
inhibition at 0.5 µM [1],inhibition at 0.5 µM ([2]; probe 11-deoxycorticosterone),IC50 [3],Ratio IC50 [4],inhibition at 2 µM [5],inhibition at 0.5 µM [6],IC50 [7],inhibition at 0.5 µM ([2]; v79),SMILES
64%,0%,0.145 µM,171,1%,0%,24.8 µM,–,O=C(Nc1cccnc1)c1ccc([N+](=O)[O-])cc1
1%,1%,–,–,–,–,–,–,O=C(Nc1cccnc1)c1ccc(C(F)(F)F)cc1
64%,–,0.104 µM,161,4.3%,0.1%,16.7 µM,0%,O=C(Nc1cccnc1)c1ccc(Br)cc1
2%,0.1%,–,–,–,–,–,–,COc1ccc(C(=O)Nc2cccnc2)cc1OC
25%,0%,–,–,–,–,–,–,Cc1ccc(C(=O)Nc2cccnc2)cc1
81%,–,0.078 µM,96,0.2%,0.2%,7.5 µM,9%,N#Cc1ccc(C(=O)Nc2cccnc2)cc1
88%,5%,0.065 µM,157,1.3%,0%,10.2 µM,–,O=C(Nc1cccnc1)c1ccc(Cl)cc1
3%,3%,–,–,–,–,–,–,O=C(Nc1cccnc1)c1ccc(OC(F)(F)F)cc1
19%,0%,–,–,–,–,–,–,COc1ccc(C(=O)Nc2cccnc2)cc1
86%,7%,0.082 µM,174,0.3%,1.1%,14.3 µM,–,O=C(Nc1cccnc1)c1ccc(F)cc1
30%,2%,–,–,–,–,–,–,O=C(Nc1cccnc1)c1ccccc1
